{
  "source": "ChEMBL document CHEMBL1687785",
  "about": "“ampG gene of Pseudomonas aeruginosa and its role in β-lactamase expression” (2010)",
  "assay_type_in_all_cases": "functional",
  "key": {"Pseudomonas aeruginosa [1]": {"tested_on": "Pseudomonas aeruginosa", "test": "Antimicrobial activity against Pseudomonas aeruginosa isolate 6 obtained from cystic fibrosis patients after 16 to 20 hrs by broth microdilution method", "how_it_was_run": "(§1)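 CLSI broth microdilution in Mueller-Hinton broth, serial 2-fold antibiotic dilutions. Inoculum about 10^4 cells per well, taken from starter cultures grown to OD600 0.5. MIC was the lowest antibiotic concentration preventing growth after 16 to 20 h at 37°C. Each MIC was determined in triplicate.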"}, "Pseudomonas aeruginosa [2]": {"tested_on": "Pseudomonas aeruginosa", "test": "Antimicrobial activity against ampG deficient Pseudomonas aeruginosa PAO1 harboring pZY0901 conferring resistance to gentamycin after 16 to 20 hrs by broth microdilution method", "how_it_was_run": "as §1"}, "Pseudomonas aeruginosa [3]": {"tested_on": "Pseudomonas aeruginosa", "test": "Antimicrobial activity against Pseudomonas aeruginosa isolate 3 obtained from cystic fibrosis patients after 16 to 20 hrs by broth microdilution method in presence of 120 uM carbonyl cyanide m-chlorophenyl-hydrazone", "how_it_was_run": "(§2)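 CLSI broth microdilution in Mueller-Hinton broth with serial antibiotic dilutions. CCCP was added from a 10 mM DMSO stock to 120 μM final, then the bacterial culture was added as inoculum (about 10^4 cells from OD600 0.5 starter cultures). MIC was the lowest concentration preventing growth after 16 to 20 h at 37°C, run in triplicate.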"}, "Pseudomonas aeruginosa [4]": {"tested_on": "Pseudomonas aeruginosa", "test": "Antimicrobial activity against ampG deficient Pseudomonas aeruginosa PAO1 harboring pZY0908 conferring resistance to gentamycin after 16 to 20 hrs by broth microdilution method", "how_it_was_run": "as §1"}, "Pseudomonas aeruginosa [5]": {"tested_on": "Pseudomonas aeruginosa", "test": "Antimicrobial activity against Pseudomonas aeruginosa isolate 16 obtained from cystic fibrosis patients after 16 to 20 hrs by broth microdilution method", "how_it_was_run": "(§3)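 CLSI broth microdilution: 2-fold serial antibiotic dilutions in Mueller-Hinton broth, inoculated with about 10^4 cells per 100 μl from starter cultures grown to OD600 0.5. MIC is the lowest concentration preventing growth after 16-20 h at 37°C. Triplicate.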"}, "Escherichia coli": {"tested_on": "Escherichia coli", "test": "Antimicrobial activity against gentamycin resistant Escherichia coli SNO301-1 harboring pEC1C carrying ampC, ampR from Enterobacter cloacae after 16 to 20 hrs by broth microdilution method", "how_it_was_run": "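CLSI broth microdilution: serial 2-fold β-lactam dilutions in Mueller-Hinton broth, inoculum about 10^4 cells from starter cultures at OD600 0.5; MIC read as lowest concentration preventing growth after 16 to 20 h at 37°C; triplicate determinations.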"}, "Pseudomonas aeruginosa [6]": {"tested_on": "Pseudomonas aeruginosa", "test": "Antimicrobial activity against ampG deficient Pseudomonas aeruginosa PAO1 harboring pZY0901 conferring resistance to gentamycin after 16 to 20 hrs by broth microdilution method in presence of 120 uM carbonyl cyanide m-chlorophenyl-hydrazone", "how_it_was_run": "as §2"}, "Pseudomonas aeruginosa [7]": {"tested_on": "Pseudomonas aeruginosa", "test": "Antimicrobial activity against ampG deficient Pseudomonas aeruginosa PAK harboring pZY0901 conferring resistance to gentamycin after 16 to 20 hrs by broth microdilution method", "how_it_was_run": "as §1"}, "Pseudomonas aeruginosa [8]": {"tested_on": "Pseudomonas aeruginosa", "test": "Antimicrobial activity against Pseudomonas aeruginosa isolate 17 obtained from cystic fibrosis patients after 16 to 20 hrs by broth microdilution method in presence of 120 uM carbonyl cyanide m-chlorophenyl-hydrazone", "how_it_was_run": "as §2"}, "Pseudomonas aeruginosa [9]": {"tested_on": "Pseudomonas aeruginosa", "test": "Antimicrobial activity against Pseudomonas aeruginosa isolate 11 obtained from cystic fibrosis patients after 16 to 20 hrs by broth microdilution method", "how_it_was_run": "as §3"}, "Pseudomonas aeruginosa [10]": {"tested_on": "Pseudomonas aeruginosa", "test": "Antimicrobial activity against Pseudomonas aeruginosa isolate 1 obtained from cystic fibrosis patients after 16 to 20 hrs by broth microdilution method", "how_it_was_run": "as §3"}, "Pseudomonas aeruginosa [11]": {"tested_on": "Pseudomonas aeruginosa", "test": "Antimicrobial activity against Pseudomonas aeruginosa PAO1 after 16 to 20 hrs by broth microdilution method", "how_it_was_run": "as §3"}, "Pseudomonas aeruginosa [12]": {"tested_on": "Pseudomonas aeruginosa", "test": "Antimicrobial activity against Pseudomonas aeruginosa isolate 14 obtained from cystic fibrosis patients after 16 to 20 hrs by broth microdilution method", "how_it_was_run": "as §3"}, "Pseudomonas aeruginosa [13]": {"tested_on": "Pseudomonas aeruginosa", "test": "Antimicrobial activity against ampG, ampGh1 deficient Pseudomonas aeruginosa PAO1 after 16 to 20 hrs by broth microdilution method in presence of 120 uM carbonyl cyanide m-chlorophenyl-hydrazone", "how_it_was_run": "as §2"}, "Pseudomonas aeruginosa [14]": {"tested_on": "Pseudomonas aeruginosa", "test": "Antimicrobial activity against ampG deficient Pseudomonas aeruginosa PAO1 harboring pUCP24 conferring resistance to gentamycin after 16 to 20 hrs by broth microdilution method", "how_it_was_run": "as §1"}, "Pseudomonas aeruginosa [15]": {"tested_on": "Pseudomonas aeruginosa", "test": "Antimicrobial activity against Pseudomonas aeruginosa isolate 4 obtained from cystic fibrosis patients after 16 to 20 hrs by broth microdilution method", "how_it_was_run": "as §1"}, "Pseudomonas aeruginosa [16]": {"tested_on": "Pseudomonas aeruginosa", "test": "Antimicrobial activity against Pseudomonas aeruginosa PAO1 after 16 to 20 hrs by broth microdilution method in presence of 120 uM carbonyl cyanide m-chlorophenyl-hydrazone", "how_it_was_run": "(§4)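 CLSI broth microdilution in Mueller-Hinton broth with CCCP added from a 10 mM DMSO stock to 120 μM final, alongside 2-fold serial antibiotic dilutions. Inoculum from starter cultures grown to OD600 0.5. MIC is the lowest concentration preventing growth after 16-20 h at 37°C. Triplicate.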"}, "Pseudomonas aeruginosa [17]": {"tested_on": "Pseudomonas aeruginosa", "test": "Antimicrobial activity against Pseudomonas aeruginosa isolate 9 obtained from cystic fibrosis patients after 16 to 20 hrs by broth microdilution method", "how_it_was_run": "as §1"}, "Pseudomonas aeruginosa [18]": {"tested_on": "Pseudomonas aeruginosa", "test": "Antimicrobial activity against Pseudomonas aeruginosa isolate 8 obtained from cystic fibrosis patients after 16 to 20 hrs by broth microdilution method", "how_it_was_run": "as §1"}, "Pseudomonas aeruginosa [19]": {"tested_on": "Pseudomonas aeruginosa", "test": "Antimicrobial activity against Pseudomonas aeruginosa isolate 9 obtained from cystic fibrosis patients after 16 to 20 hrs by broth microdilution method in presence of 120 uM carbonyl cyanide m-chlorophenyl-hydrazone", "how_it_was_run": "as §2"}, "Pseudomonas aeruginosa [20]": {"tested_on": "Pseudomonas aeruginosa", "test": "Antimicrobial activity against Pseudomonas aeruginosa isolate 7 obtained from cystic fibrosis patients after 16 to 20 hrs by broth microdilution method in presence of 120 uM carbonyl cyanide m-chlorophenyl-hydrazone", "how_it_was_run": "as §2"}, "Pseudomonas aeruginosa [21]": {"tested_on": "Pseudomonas aeruginosa", "test": "Antimicrobial activity against Pseudomonas aeruginosa isolate 2 obtained from cystic fibrosis patients after 16 to 20 hrs by broth microdilution method in presence of 120 uM carbonyl cyanide m-chlorophenyl-hydrazone", "how_it_was_run": "as §2"}, "Pseudomonas aeruginosa [22]": {"tested_on": "Pseudomonas aeruginosa", "test": "Antimicrobial activity against Pseudomonas aeruginosa isolate 5 obtained from cystic fibrosis patients after 16 to 20 hrs by broth microdilution method in presence of 120 uM carbonyl cyanide m-chlorophenyl-hydrazone", "how_it_was_run": "as §2"}, "Pseudomonas aeruginosa [23]": {"tested_on": "Pseudomonas aeruginosa", "test": "Antimicrobial activity against ampG deficient Pseudomonas aeruginosa PAK harboring pZY0901 conferring resistance to gentamycin after 16 to 20 hrs by broth microdilution method in presence of 120 uM carbonyl cyanide m-chlorophenyl-hydrazone", "how_it_was_run": "as §2"}, "Pseudomonas aeruginosa [24]": {"tested_on": "Pseudomonas aeruginosa", "test": "Antimicrobial activity against ampD, ampDh2, ampDh3 and ampG deficient Pseudomonas aeruginosa PAO1 harboring pUCP24 conferring resistance to gentamycin after 16 to 20 hrs by broth microdilution method", "how_it_was_run": "as §1"}, "Pseudomonas aeruginosa [25]": {"tested_on": "Pseudomonas aeruginosa", "test": "Antimicrobial activity against Pseudomonas aeruginosa isolate 5 obtained from cystic fibrosis patients after 16 to 20 hrs by broth microdilution method", "how_it_was_run": "as §1"}, "Pseudomonas aeruginosa [26]": {"tested_on": "Pseudomonas aeruginosa", "test": "Antimicrobial activity against ampGh1 deficient Pseudomonas aeruginosa PAK after 16 to 20 hrs by broth microdilution method", "how_it_was_run": "as §1"}, "Pseudomonas aeruginosa [27]": {"tested_on": "Pseudomonas aeruginosa", "test": "Antimicrobial activity against ampG, ampGh1 deficient Pseudomonas aeruginosa PAK after 16 to 20 hrs by broth microdilution method in presence of 120 uM carbonyl cyanide m-chlorophenyl-hydrazone", "how_it_was_run": "as §2"}, "Pseudomonas aeruginosa [28]": {"tested_on": "Pseudomonas aeruginosa", "test": "Antimicrobial activity against Pseudomonas aeruginosa isolate 17 obtained from cystic fibrosis patients after 16 to 20 hrs by broth microdilution method", "how_it_was_run": "as §1"}, "Pseudomonas aeruginosa [29]": {"tested_on": "Pseudomonas aeruginosa", "test": "Antimicrobial activity against ampD, ampDh2, ampDh3 and ampG deficient Pseudomonas aeruginosa PAO1 harboring pZY0901 conferring resistance to gentamycin after 16 to 20 hrs by broth microdilution method", "how_it_was_run": "as §1"}, "Pseudomonas aeruginosa [30]": {"tested_on": "Pseudomonas aeruginosa", "test": "Antimicrobial activity against Pseudomonas aeruginosa isolate 15 obtained from cystic fibrosis patients after 16 to 20 hrs by broth microdilution method in presence of 120 uM carbonyl cyanide m-chlorophenyl-hydrazone", "how_it_was_run": "as §4"}, "Pseudomonas aeruginosa [31]": {"tested_on": "Pseudomonas aeruginosa", "test": "Antimicrobial activity against Pseudomonas aeruginosa isolate 10 obtained from cystic fibrosis patients after 16 to 20 hrs by broth microdilution method", "how_it_was_run": "as §3"}, "Pseudomonas aeruginosa [32]": {"tested_on": "Pseudomonas aeruginosa", "test": "Antimicrobial activity against ampD, ampDh2, ampDh3 and ampGh1 deficient Pseudomonas aeruginosa PAO1 after 16 to 20 hrs by broth microdilution method", "how_it_was_run": "as §1"}},
  "data": [
    {"smiles": "CC1(C)S[C@@H]2[C@H](NC(=O)[C@H](N)c3ccccc3)C(=O)N2[C@H]1C(=O)O", "note": "[AMPICILLIN]", "values": [
      {"measurement": "MIC", "setting": "Pseudomonas aeruginosa [1]", "result": "> 1020", "unit": "µg/mL"},
      {"measurement": "MIC", "setting": "Pseudomonas aeruginosa [2]", "result": 1020, "unit": "µg/mL"},
      {"measurement": "MIC", "setting": "Pseudomonas aeruginosa [3]", "result": 64, "unit": "µg/mL"},
      {"measurement": "MIC", "setting": "Pseudomonas aeruginosa [4]", "result": 32, "unit": "µg/mL"},
      {"measurement": "MIC", "setting": "Pseudomonas aeruginosa [5]", "result": 16, "unit": "µg/mL"},
      {"measurement": "MIC", "setting": "Escherichia coli", "result": 1020, "unit": "µg/mL"},
      {"measurement": "MIC", "setting": "Pseudomonas aeruginosa [6]", "result": 512, "unit": "µg/mL"},
      {"measurement": "MIC", "setting": "Pseudomonas aeruginosa [7]", "result": 512, "unit": "µg/mL"},
      {"measurement": "MIC", "setting": "Pseudomonas aeruginosa [8]", "result": 8, "unit": "µg/mL"},
      {"measurement": "MIC", "setting": "Pseudomonas aeruginosa [9]", "result": 512, "unit": "µg/mL"},
      {"measurement": "MIC", "setting": "Pseudomonas aeruginosa [10]", "result": 512, "unit": "µg/mL"},
      {"measurement": "MIC", "setting": "Pseudomonas aeruginosa [11]", "result": 256, "unit": "µg/mL"},
      {"measurement": "MIC", "setting": "Pseudomonas aeruginosa [12]", "result": 512, "unit": "µg/mL"},
      {"measurement": "MIC", "setting": "Pseudomonas aeruginosa [13]", "result": 32, "unit": "µg/mL"},
      {"measurement": "MIC", "setting": "Pseudomonas aeruginosa [14]", "result": 32, "unit": "µg/mL"},
      {"measurement": "MIC", "setting": "Pseudomonas aeruginosa [15]", "result": 512, "unit": "µg/mL"},
      {"measurement": "MIC", "setting": "Pseudomonas aeruginosa [16]", "result": 128, "unit": "µg/mL"},
      {"measurement": "MIC", "setting": "Pseudomonas aeruginosa [17]", "result": 512, "unit": "µg/mL"},
      {"measurement": "MIC", "setting": "Pseudomonas aeruginosa [18]", "result": 256, "unit": "µg/mL"},
      {"measurement": "MIC", "setting": "Pseudomonas aeruginosa [19]", "result": 8, "unit": "µg/mL"},
      {"measurement": "MIC", "setting": "Pseudomonas aeruginosa [20]", "result": 8, "unit": "µg/mL"},
      {"measurement": "MIC", "setting": "Pseudomonas aeruginosa [21]", "result": 256, "unit": "µg/mL"},
      {"measurement": "MIC", "setting": "Pseudomonas aeruginosa [22]", "result": 512, "unit": "µg/mL"},
      {"measurement": "MIC", "setting": "Pseudomonas aeruginosa [23]", "result": 32, "unit": "µg/mL"},
      {"measurement": "MIC", "setting": "Pseudomonas aeruginosa [24]", "result": 16, "unit": "µg/mL"},
      {"measurement": "MIC", "setting": "Pseudomonas aeruginosa [25]", "result": 512, "unit": "µg/mL"},
      {"measurement": "MIC", "setting": "Pseudomonas aeruginosa [26]", "result": 512, "unit": "µg/mL"},
      {"measurement": "MIC", "setting": "Pseudomonas aeruginosa [27]", "result": 32, "unit": "µg/mL"},
      {"measurement": "MIC", "setting": "Pseudomonas aeruginosa [28]", "result": 512, "unit": "µg/mL"},
      {"measurement": "MIC", "setting": "Pseudomonas aeruginosa [29]", "result": 1020, "unit": "µg/mL"},
      {"measurement": "MIC", "setting": "Pseudomonas aeruginosa [30]", "result": 8, "unit": "µg/mL"},
      {"measurement": "MIC", "setting": "Pseudomonas aeruginosa [31]", "result": "> 1020", "unit": "µg/mL"},
      {"measurement": "MIC", "setting": "Pseudomonas aeruginosa [32]", "result": 1020, "unit": "µg/mL"}
    ]}
  ]
}
